Series [1] deals with T1, Carbonic anhydrase (Methanobacterium thermoautotrophicum) (UniProt Q50565).
T1 sequence (whole entry): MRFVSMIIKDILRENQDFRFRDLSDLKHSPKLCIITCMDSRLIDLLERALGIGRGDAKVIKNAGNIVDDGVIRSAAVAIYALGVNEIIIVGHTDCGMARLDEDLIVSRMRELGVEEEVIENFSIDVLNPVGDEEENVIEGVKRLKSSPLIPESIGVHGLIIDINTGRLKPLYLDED
The series can be described thus: Activation of archaea Methanobacterium thermoautotrophicum recombinant carbonic anhydrase by stopped flow CO2 hydration method. Particulars: Methanothermobacter thermautotrophicus.

The target of series [2] is T2, Carbonic anhydrase (Candida glabrata CBS 138) (UniProt Q6FTL6).
T2 sequence (whole entry): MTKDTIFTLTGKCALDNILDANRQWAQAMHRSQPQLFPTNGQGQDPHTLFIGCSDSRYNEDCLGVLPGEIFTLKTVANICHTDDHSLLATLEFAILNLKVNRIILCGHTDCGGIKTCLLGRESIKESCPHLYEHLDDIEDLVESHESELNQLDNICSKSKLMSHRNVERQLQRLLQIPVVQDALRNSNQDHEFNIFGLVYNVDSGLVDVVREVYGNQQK
The series can be described thus: Activation of Candida glabrata recombinant carbonic anhydrase by stopped flow CO2 hydration method. Particulars: Nakaseomyces glabratus. In a few lines:
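Recombinant yeast enzyme; stopped-flow CO2 hydration at 25 °C in 20 mM Tris (pH 8.3) and 20 mM NaClO4, with 0.2 mM phenol red read at 557 nm over 10 s. CO2 was 1.7–17 mM. Activators came from 10 mM aqueous stocks and were preincubated 15 min at room temperature with enzyme. Uncatalyzed rates were subtracted. KA was fitted from catalytic enhancement versus activator concentration; mean ± standard error of three assays.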

Series [3] has as its target Carbonic anhydrase 2 (Homo sapiens) (UniProt P00918). The experiment in a line: Activation of human recombinant carbonic anhydrase isoenzyme 2 by stopped flow CO2 hydration method.
In series [4] the target is T3, Carbonic anhydrase (Saccharomyces cerevisiae S288c) (UniProt P53615).
T3 sequence (whole entry): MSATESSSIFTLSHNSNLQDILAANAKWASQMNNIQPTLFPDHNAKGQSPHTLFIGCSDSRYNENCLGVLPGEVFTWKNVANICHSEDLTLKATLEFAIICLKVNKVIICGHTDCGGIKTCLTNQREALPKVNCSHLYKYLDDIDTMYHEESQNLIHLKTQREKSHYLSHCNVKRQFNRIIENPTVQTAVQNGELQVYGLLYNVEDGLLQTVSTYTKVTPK
The series can be described thus: Activation of Saccharomyces cerevisiae recombinant Nce103p by stopped flow CO2 hydration method.

The next series has as its system NCCc1c[nH]cn1. Particulars: Homo sapiens.

Turning to `N[C@H](Cc1ccc(O)c(O)c1)C(=O)O`, the Ka in series [1] is 15.6 µM; in series [2], 15.1 µM.
For `N[C@H](Cc1c[nH]cn1)C(=O)O`, in that order: 57 µM and 21.2 µM.
The like results for `N[C@@H](Cc1c[nH]cn1)C(=O)O` were, in that order, 69 µM and 37 µM.
The like results for `NCc1ccccn1` were, in that order, 18.7 µM and 15 µM.
For the molecule `CNC[C@@H](O)c1ccc(O)c(O)c1`, the values for the Ka in series [1] and in series [2] were 11.5 µM and 10.8 µM, respectively.
For `NCCc1ccccn1`, in that order: 40 µM and 16.3 µM.
For `N[C@@H](Cc1ccc(O)cc1)C(=O)O`, in that order: 10.5 µM and 9.5 µM.
The like results for `NCCc1ccc(O)c(O)c1` were, in that order, 51 µM and 27.6 µM.
As to `N[C@H](Cc1c[nH]c2ccccc12)C(=O)O`, the Ka came out at 41 µM in series [1] and 12.1 µM in series [2].
The like results for `N[C@@H](Cc1ccc(O)c(O)c1)C(=O)O` were, in that order, 11.4 µM and 23.3 µM.
The like results for `N[C@@H](Cc1c[nH]c2ccccc12)C(=O)O` were, in that order, 16.9 µM and 22.8 µM.
As for `N[C@H](Cc1ccc(O)cc1)C(=O)O`, the Ka in series [1] is 19.2 µM; in series [3], 0.058 µM; in series [2], 7.1 µM; in series [4], 84 µM.
As to `NCCN1CCNCC1`, the results for the Ka in series [1] and in series [2] were 13.8 µM and 14.9 µM, respectively.
Turning to `Nc1ccc(C[C@H](N)C(=O)O)cc1`, the Ka in series [1] is 89 µM; in series [2] it was 31.6 µM.
The like results for `NCCN1CCOCC1` were, in that order, 18.5 µM and 10.1 µM.
“Carbonic anhydrase 2 (Homo sapiens) (from UniProt P00918)”: the Km in the series on NCCc1c[nH]cn1 came to 9.3 mM.
Take `NCCc1c[nH]c2ccc(O)cc12`: the Ka came to 62 µM in series [1] and 16.7 µM in series [2].
The like results for `NCCc1c[nH]cn1` were, in that order, 76 µM and 27.4 µM.
